Screens from PubChem.
H9c2 protect = cardioprotection against H2O2-induced cell death, primary screen, uHTS, H9c2 cells, ATPLite luminescence | AID 588492, 2011 | H9c2 cardiomyocytes, H2O2 injury protection, 2 h | protection from H2O2 cell death, % at 20 µM | 360,000 compounds, 0.63% hits;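 active = compounds giving at least 50% protection of heart cells from peroxide-induced death in the single-dose screen, raw or plate-pattern-corrected value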;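 also: 0% = DMSO wells with peroxide and 100% = DMSO wells without peroxide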
Granule exo inh = LAMP-1 surface exposure blockers, TALL-104 cells – cell-based, flow cytometry, MLPCN library, primary screen | TALL-104 LAMP-1 surface exposure; cells stimulated with thapsigargin and PMA | inhibition, % at 10 µM | 360,000 compounds, 0.66% hits | AID 651702, 2012;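 active = inhibition above about 55%, limit read from the data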
Myeloid diff 2 = induction of myeloid progenitor differentiation, primary screen, cell-based, flow cytometry, MLPCN library. ER-HoxA9 myeloid progenitors, lysozyme-GFP differentiation. calls only at 10 µM. 360,000 compounds, 1% hits;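 active = normalized GFP-positive differentiation at or above the plate's own cutoff, the solvent-only control mean plus 3 SD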;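 also: cells exposed to compound for four days before flow analysis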
HNF4A DNA FP = change in binding of human HNF4A to DNA, primary screen, biochemical, fluorescence polarization, FITC-DNA. 1 h. activity change, % at 10 µM. 360,000 compounds, 0.3% hits; in the data active = activity change above about 30%, passing the limit was not always enough
Target sequence (P41235 whole entry, looked up): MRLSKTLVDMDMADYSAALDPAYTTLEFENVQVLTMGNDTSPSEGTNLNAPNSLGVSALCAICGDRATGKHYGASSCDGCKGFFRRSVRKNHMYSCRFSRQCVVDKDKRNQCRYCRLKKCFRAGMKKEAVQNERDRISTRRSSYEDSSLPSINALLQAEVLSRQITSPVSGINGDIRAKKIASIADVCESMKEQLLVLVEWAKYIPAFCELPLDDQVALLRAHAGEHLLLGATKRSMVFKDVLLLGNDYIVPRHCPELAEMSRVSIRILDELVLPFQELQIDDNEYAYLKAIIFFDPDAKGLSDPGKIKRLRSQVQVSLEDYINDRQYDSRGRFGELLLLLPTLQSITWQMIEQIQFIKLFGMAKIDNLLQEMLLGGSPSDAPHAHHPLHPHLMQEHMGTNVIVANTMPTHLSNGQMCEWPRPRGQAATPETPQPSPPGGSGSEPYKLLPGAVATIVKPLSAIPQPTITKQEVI
Pemphigus Ab inh = inhibitors of pemphigus antibody binding to DSG3, primary screen, biochemical, bead-based, flow cytometry, scFv-GFP; Desmoglein-3 (Homo sapiens), P32926; DSG3-coupled beads, scFv-anti-DSG3-GFP binding; active compounds read low; binding (percent of control), % at 10 µM; 310,000 compounds, 0.48% hits; AID 588358, 2011;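 active = binding more than 3 SD below its plate's average and above zero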;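 also: hits lower antibody fragment binding to DSG3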
SENP1 inh = human SENP1 catalytic domain inhibitors, primary screen, biochemical, FRET, uHTS. 360,000 compounds, 0.21% hits. Sentrin-specific protease 1 (Homo sapiens), Q9P0U3. recombinant SENP1 catalytic domain, CyPet-SUMO1-YPet FRET cleavage. inhibition, % at 10 µM;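 active = inhibition at least 30% at 10 µM, raw YFP signal under a set limit, fluorescence ratio 0.5 to 1.5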;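 also: 0% = enzyme with DMSO and 100% = no enzyme wells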
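system = hSENP1 catalytic domain, recombinant | reagent = SFCypet-SUMO1-SFYpet substrate at 25 nM | doses = one dose per compound, 10 µM, 0.5% DMSO | incubation = enzyme reaction for 50 min at room temperature, dark | measured by = FRET, CFP and YFP emission | controls = no-enzyme low, enzyme-DMSO high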
Myeloid diff = inducers of myeloid progenitor differentiation, confirmation, cell-based, GFP/Mac1 flow cytometry, cherry pick 01. shares compounds with Myeloid diff 2. ER-HoxA9 myeloid progenitors, GFP/Mac1 double-positive flow. calls only. 2,300 compounds, 2% hits;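 active = share of green or green-and-red cells above 9 and 9% in run 1 or 4 and 3% in run 2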
GFP autofluor = counter-screen for myeloid differentiation promoters: compound fluorescence. fluorescence response, % (no concentration beside the values). 2,300 compounds, 7.4% hits. shares compounds with Myeloid diff 2. ER-HoxA9 myeloid progenitors, no estrogen, GFP autofluorescence flow cytometry; vehicle wells 0%, positive control 100%;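 active = over 5% cells positive for green fluorescent reporter, or over 2% positive for both it and APC stain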;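 also: range taken on the double positive population between DMSO and positive control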
The depositor's hits bear a star; i = inactive; · = no result given; + = active, no number. This is a sample that favours compounds with a hit; in the whole collection about 3% have one here.

SMILES	H9c2 protect	Granule exo inh	Myeloid diff 2	HNF4A DNA FP	Pemphigus Ab inh	SENP1 inh	Myeloid diff	GFP autofluor
CCCc1nnc(SCC(=O)Nc2cccc(C(F)(F)F)c2)o1	-10	-8	i	1	·	1	·	·
Cc1ccc(OCc2nnc(SCc3nc4ccccc4[nH]3)n2Cc2ccco2)cc1	-28	34	+	1	114	-25	+	0
COc1cccc(/C=C2\N=C3CCCCCN3C2=O)c1	-2	1	i	-4	·	2	·	·
COc1ccc(-c2ccc(C(=O)NCc3ccc(N4CCN(C)CC4)cc3)c3occc23)c(C)c1	-13	27	+	-3	·	1	i	0
Cc1ccc(C2CC(C(F)(F)F)n3nc(C(=O)Nc4c(C)n(C)n(-c5ccccc5)c4=O)cc3N2)cc1 (centres undefined)	-9	-2	i	4	102	-30	·	·
CCc1ccc(N2CC(C(=O)N3CCN(c4ccccn4)CC3)CC2=O)cc1 (centres undefined)	5	1	i	-2	96	2	·	·
COc1cc2c(cc1CN1CCN(C(=O)c3cc(OC)c(OC)c(OC)c3)CC1)OCO2	0	-2	i	-1	98	-1	·	·
Cc1cc(C)cc(C(=O)/C=C2\NC(=O)CS2)c1	12	-1	i	-2	109	3	i	0
CCn1ccnc1CN(C)C(=O)c1cc(COc2ccc(OC)c3ccccc23)on1	-2	-10	i	-2	102	0	·	·
COc1ccc(N/N=C(/N=Nc2nc(C)cc(=O)[nH]2)c2ccccc2)cc1	-5	0	·	-1	99	5	·	·
COc1ccnc(Oc2ccc(C)cc2C)c1C#N	-6	8	+	-7	90	2	i	0
S=C(NCCc1ccc(Cl)cc1)NCc1ccccc1	-8	-2	i	-3	101	0	·	·
CCOc1ccc(N2C(=O)CC(Sc3nc4ccc(OCC)cc4s3)C2=O)cc1 (centres undefined)	-34	26	i	-3	93	9	·	·
CC(CCc1ccccc1)NC(=O)CCNC(=O)Cn1ccc2ccccc2c1=O (centres undefined)	2	6	i	-2	125	-4	·	·
COc1cccc(Oc2c(C)oc3c(CN4CCCC4)c(O)ccc3c2=O)c1	4	4	i	1	100	1	i	0
Cc1ccc(-c2nnn(C/C(N)=N/O)n2)cc1	0	0	i	-1	106	0	·	·
CC(C)Nc1nnc(SC(C)C(=O)Nc2ccc(Cl)cn2)s1 (centres undefined)	-9	-1	i	-2	102	2	·	·
COc1ccc(NC(=O)C(c2ccccc2F)n2c(=O)c(-c3ccco3)nc3ccccc32)cc1 (centres undefined)	·	-5	i	16	·	-16	·	·
Cc1ccc(-c2cccc(-c3cc(=O)oc4ccc(C(C)(C)C)cc34)c2)cc1	-13	3	i	-2	104	2	·	·
Cc1ccc(-c2cc(C(=O)Nc3ccc(S(=O)(=O)Nc4ncccn4)cc3)c3ccccc3n2)cc1	-3	17	i	0	106	1	·	·
Cc1oc(-c2cccc3ccccc23)nc1CN1CCC[C@H]1CO	3	13	i	-1	104	-15	·	·
C[C@@H]1CN([C@H](C)CO)C(=O)CCCn2nncc2CO[C@H]1CN(C)C(=O)Nc1cccc(Oc2ccccn2)c1	3	2	i	0	·	0	·	·
CCOc1ccc(NC(=O)/C(C#N)=C/c2cn(CC(=O)O)c3ccccc23)cc1	3	2	i	3	118	-94	·	·
O=C(O)CCC(C(=O)O)n1c(O)c(C2=c3ccccc3=NC2=O)sc1=S (centres undefined)	4	0	i	-2	101	0	·	·
Cc1ccc(S(=O)(=O)N(C)C[C@H]2Oc3ccc(NC(=O)C4CCCCC4)cc3C(=O)N([C@H](C)CO)C[C@H]2C)cc1	2	10	i	4	108	0	·	·
SMILES	H9c2 protect	Granule exo inh	Myeloid diff 2	HNF4A DNA FP	Pemphigus Ab inh	SENP1 inh	Myeloid diff	GFP autofluor
COC(=O)/C(=C/Nc1ccccc1)[N+](=O)[O-]	2	3	·	1	119	1	i	2
CCN(CC)C(=O)C1=C(C)N(CCCN2CCCC2=O)C(=O)C(CC(=O)NCc2cccs2)C1 (centres undefined)	1	-5	i	-1	·	1	·	·
CCCCCNc1nc2sc3c(c2c(=O)n1-c1cccc(Cl)c1)CCN(C)C3	-7	10	+	25	113	-40	i	1
COc1ccc(-n2nnnc2C(c2ccnc3ccccc23)N2CCN(C/C=C/c3ccccc3)CC2)cc1 (centres undefined)	0	3	+	-2	·	-5	i	1
O=C(Nc1ccccc1[N+](=O)[O-])c1nc[nH]c1C(=O)NCCO	15	-2	+	6	108	2	i	0
COc1cc(C(C(=O)NC2CCCC2)N(Cc2ccco2)C(=O)c2snc(C(N)=O)c2N)cc(OC)c1OC (centres undefined)	10	-5	i	3	·	-4	·	·
C#CCNC(=O)C1=C[C@H](c2coc3ccccc3c2=O)C[C@H](OCc2ccc(CO)cc2)O1	7	-4	i	0	102	0	·	·
COc1ccc(NC(=S)NCC(c2ccco2)N2CCCC2)cc1 (centres undefined)	8	0	i	7	97	2	·	·
CCOc1ccc(CCN2C(=O)C(=O)N([C@@H](Cc3ccccc3)CN3CCC[C@H]3CN3C(=O)C(=O)NC[C@@H]3CC(C)C)C[C@@H]2Cc2ccc(O)cc2)cc1	·	-2	i	-3	·	2	i	0
CC(/C=N/NC(=O)CSc1n[nH]c(=O)[nH]c1=O)=C\c1ccccc1	1	-2	i	3	98	2	i	0
O=C1c2ccccc2NC(c2ccc(F)cc2)N1Cc1ccco1 (centres undefined)	-5	-1	i	0	104	-1	i	0
COc1ccccc1C(=O)O[C@H]1[C@H](Cc2ccccc2)NS(=O)(=O)[C@H]2C[C@@H]3C=C[C@]12O3	6	1	i	4	101	-2	·	·
CC[C@@]1(C(=O)OC)N[C@H](CN(C)C(=O)C2CCCCC2)[C@@H]2C(=O)N(C)C(=O)[C@@H]21	-7	3	i	4	98	0	i	0
COc1cccc(C(Nc2ccccc2)c2ccc3ccc(C)nc3c2O)c1 (centres undefined)	·	-2	i	5	·	-1	·	·
COc1ccc(C(=O)NCc2cccc(Cl)c2)cc1S(=O)(=O)N1CCOCC1	6	-5	i	2	100	-3	·	·
CCS(=O)(=O)Nc1cccc(C2=NN(S(C)(=O)=O)C(c3ccccc3)C2)c1 (centres undefined)	9	2	i	121	176	-22	·	·
